Calls of active or inactive are those of the source. No cut-off for these calls is given here.
What was measured:
[1] = tested on: Rattus norvegicus; test: Antidiabetic activity in Wistar rat model of streptozotocin-induced diabetes assessed as reduction in plasma glucose level at 30 mg/kg, po and dosage repeated for 15 days by GOD-POD method; assay type: functional, organism-based; set-up: dose 30 mg/kg
[2] = tested on: Rattus norvegicus; test: Antidiabetic activity in overnight fasted Wistar rat assessed as reduction in plasma glucose level at 30 mg/kg, po by oral glucose tolerance test; assay type: functional, organism-based; set-up: dose 30 mg/kg
In short: (§1)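 Normal Wistar rats were given a glucose load by the oral glucose tolerance method, and plasma glucose rise was followed after oral test dosing. Glibenclamide was the reference drug. Data are mean ± SEM of six observations versus control, analysed by one-way ANOVA with Dunnett test (p < 0.05, p < 0.01).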

[3] = tested on: Rattus norvegicus; test: Increase in body weight in Wistar rat model of streptozotocin-induced diabetes at 30 mg/kg, po measured over 15 days; assay type: ADME, organism-based; set-up: dose 30 mg/kg, route oral; conditions: in vivo, 360 h
[4] = biological target: Peroxisome proliferator-activated receptor gamma (Mus musculus) (UniProt P37238); test: Transactivation of PPARgamma (mouse) expressed in 3T3-L1 cells incubated for 24 hrs by luciferase reporter gene assay relative to rosiglitazone
Chain of Peroxisome proliferator-activated receptor gamma (Mus musculus) (P37238 whole entry, looked up): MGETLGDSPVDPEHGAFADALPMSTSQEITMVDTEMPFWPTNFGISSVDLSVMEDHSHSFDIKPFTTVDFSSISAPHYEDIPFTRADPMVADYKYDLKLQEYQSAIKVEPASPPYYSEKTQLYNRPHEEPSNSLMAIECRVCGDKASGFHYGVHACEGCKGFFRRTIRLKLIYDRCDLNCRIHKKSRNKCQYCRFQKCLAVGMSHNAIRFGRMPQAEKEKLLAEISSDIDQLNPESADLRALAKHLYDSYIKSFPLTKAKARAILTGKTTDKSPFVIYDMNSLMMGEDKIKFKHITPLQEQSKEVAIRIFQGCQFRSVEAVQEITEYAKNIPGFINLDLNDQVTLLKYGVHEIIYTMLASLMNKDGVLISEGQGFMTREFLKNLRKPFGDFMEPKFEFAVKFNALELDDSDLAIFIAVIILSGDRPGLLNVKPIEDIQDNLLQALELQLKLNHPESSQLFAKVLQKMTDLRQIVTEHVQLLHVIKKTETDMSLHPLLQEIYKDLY

[5] = tested on: Rattus norvegicus; test: Effect on body weight in Wistar rat model of streptozotocin-induced diabetes at 30 mg/kg, po measured over 15 days; assay type: ADME, organism-based; set-up: dose 30 mg/kg, route oral; conditions: in vivo, 360 h
[6] = tested on: Rattus norvegicus; test: Antidiabetic activity in Wistar rat model of streptozotocin-induced diabetes assessed as reduction in plasma glucose level at 36 mg/kg, po and dosage repeated for 15 days by GOD-POD method; assay type: functional, organism-based; set-up: dose 36 mg/kg
[7] = tested on: Rattus norvegicus; test: Effect on body weight in Wistar rat model of streptozotocin-induced diabetes at 36 mg/kg, po measured over 15 days; assay type: ADME, organism-based; set-up: dose 36 mg/kg, route oral; conditions: in vivo, 360 h
[8] = tested on: Rattus norvegicus; test: Antidiabetic activity in overnight fasted Wistar rat assessed as reduction in plasma glucose level at 36 mg/kg, po by oral glucose tolerance test; assay type: functional, organism-based; set-up: dose 36 mg/kg; in short: as §1
[9] = tested on: 3T3-L1; test: Increase in PPARgamma gene expression in mouse 3T3L1 cells at 10 uM incubated for 24 hrs by RT-PCR method; assay type: functional

Row | Activity [4] | SMILES | inhibition [1] | inhibition [2] | Activity [3] | Activity [5] | inhibition [6] | Activity [7] | inhibition [8] | fold change (FC) [9]
1 | inactive | CCCCNC(=O)NS(=O)(=O)c1ccc(N2N=C(c3cccs3)CC2c2ccccc2)cc1 (stereo not drawn) | Active | Active | Toxic |  |  |  |  | 
2 | inactive | Cc1ccc(NC(=O)NS(=O)(=O)c2ccc(N3N=C(c4cccs4)CC3c3ccccc3)cc2)cc1 (stereo not drawn) | Active | Active |  |  |  |  |  | 
3 | inactive | COc1ccc(C2CC(c3cccs3)=NN2c2ccc(S(=O)(=O)NC(=O)Nc3ccc(C)cc3)cc2)cc1 (stereo not drawn) |  | Active |  | Non-toxic |  |  |  | 
4 |  | CN(CCOc1ccc(CC2SC(=O)NC2=O)cc1)c1ccccn1 (stereo not drawn) [ROSIGLITAZONE] |  |  |  |  | Active | Toxic | Active | 1.5
5 | inactive | COc1ccc(NC(=O)NS(=O)(=O)c2ccc(N3N=C(c4cccs4)CC3c3ccccc3)cc2)cc1 (stereo not drawn) | Active | Active |  | Non-toxic |  |  |  | 
6 | inactive | Cc1ccc(NC(=O)NS(=O)(=O)c2ccc(N3N=C(c4cccs4)CC3c3cccs3)cc2)cc1 (stereo not drawn) |  | Active |  | Non-toxic |  |  |  | 
7 | inactive | O=C(NCc1ccccc1)NS(=O)(=O)c1ccc(N2N=C(c3cccs3)CC2c2ccccc2)cc1 (stereo not drawn) | Active | Active |  | Non-toxic |  |  |  | 
8 | inactive | Cc1ccc(NC(=O)NS(=O)(=O)c2ccc(N3N=C(c4cccs4)CC3c3ccc(N(C)C)cc3)cc2)cc1 (stereo not drawn) |  | Active |  | Non-toxic |  |  |  | 
9 | inactive | O=C(NCc1ccccc1)NS(=O)(=O)c1ccc(N2N=C(c3cccs3)CC2c2cccs2)cc1 (stereo not drawn) |  | Active |  | Non-toxic |  |  |  | 
10 | inactive | COc1ccc(NC(=O)NS(=O)(=O)c2ccc(N3N=C(c4cccs4)CC3c3cccs3)cc2)cc1 (stereo not drawn) | Active | Active |  | Non-toxic |  |  |  | 
11 | inactive | Cc1ccc(C2CC(c3cccs3)=NN2c2ccc(S(=O)(=O)NC(=O)NCc3ccccc3)cc2)s1 (stereo not drawn) |  | Active |  | Non-toxic |  |  |  | 
12 | inactive | CN(C)c1ccc(C2CC(c3cccs3)=NN2c2ccc(S(=O)(=O)NC(=S)NCc3ccccc3)cc2)cc1 (stereo not drawn) |  | Active |  | Non-toxic |  |  |  | 
13 | inactive | CN(C)c1ccc(C2CC(c3cccs3)=NN2c2ccc(S(=O)(=O)NC(=O)NCc3ccccc3)cc2)cc1 (stereo not drawn) |  | Active | Toxic |  |  |  |  | 
14 | inactive | COc1ccc(Cl)cc1C(=O)NCCc1ccc(S(=O)(=O)NC(=O)NC2CCCCC2)cc1 [GLYBURIDE] | Active | Active | Toxic |  |  |  |  | 1
15 |  | Cc1ccc(C2CC(c3cccs3)=NN2c2ccc(S(=O)(=O)NC(=O)Nc3ccccc3C)cc2)s1 (stereo not drawn) |  |  |  | Non-toxic |  |  |  | 
16 | inactive | Cc1ccccc1NC(=O)NS(=O)(=O)c1ccc(N2N=C(c3cccs3)CC2c2ccccc2)cc1 (stereo not drawn) | Active | Active |  | Non-toxic |  |  |  | 0.95
17 | inactive | CCCCNC(=O)NS(=O)(=O)c1ccc(N2N=C(c3cccs3)CC2c2cccs2)cc1 (stereo not drawn) |  | Active | Toxic |  |  |  |  | 
